Here are results for 167 variants from the RNAGym collection of RNA variant scans (doi:10.1126/science.aae0568).

Sequences and labels used below:
B1: tRNA (parent)
chain: GUUCCGUUGGCGUAAUGGUAACGCGUCUCCCUCCUAAGGAGAAGACUGCGGGUUCGAGUCCCGUACGGAACG

Fewer inactive variants are shown than the library holds.

Variants of B1 are the subject of the series. Briefly: yeast fitness relative to wild type (ratio to wild type); higher = fitter; tRNA-Arg(CCU), competitive growth, 37 C, YPD. The procedure, abridged: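 The tRNA-Arg(CCU) gene variants were made by chemical synthesis with a 3% per-site mutation rate at 69 sites and inserted at the native genomic locus of Saccharomyces cerevisiae. After pooling, the strains were competed in YPD at 37°C for 24 hours in six parallel replicates. Gene amplicons from the start population and each end population were read by 100-nucleotide paired-end sequencing, and Darwinian fitness relative to wild type was taken from genotype frequency changes. Genotypes needed ≥ 100 starting reads, and estimates < 0.5 were set to 0.5.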
C11U C49G C55G C61G: the yeast fitness is no more than 0.5.
As to C11U U19G C22G A42G G44C C55U, the yeast fitness is no more than 0.5.
In the case of C11U U19G G51C C66A it was 0.578; in that of C11U U26A C33U U53C, no more than 0.5; in that of C11U C29U C66U, 0.603.
The value for C11U C33A C34G was 0.526.
As to C11U G38C U64G A70C, the yeast fitness is no more than 0.5.
In the case of C11U U28C, the yeast fitness was determined as 0.918.
The value for C11U C31U C66U was 0.742.
In the case of C11U C33G C46A C61A it was no more than 0.5.
The value for C11U G44A C60G U64C was no more than 0.5; that for C11U G56C A57U C60U was no more than 0.5; that for C11U G56C was 0.709.
Turning to C11U C31A G51C, the yeast fitness stood at 0.532.
In the case of C11U G51A G56A U59C it was no more than 0.5.
Consider C11U C31U A37U A70U, for which the yeast fitness is no more than 0.5.
The value for C11U C46A A65U was 0.682; that for C11U U28C A40C G50C was no more than 0.5.
In the case of C11U C31U it was 0.804.
In the case of C11U C31A it was 0.725; in that of C11U C27A C29A A37U A45U, 0.54.
With C11U C27U C31A U35C C60G A70C, the yeast fitness is no more than 0.5.
For C11U G25A C66U A70C, the yeast fitness is 0.688.
In the case of C11U U13C C30A G52A A69U it was no more than 0.5; in that of C11U C29G A37C A42U, no more than 0.5.
Regarding C11U C49U, the yeast fitness was found to be 0.976.
The value for C11U C49A was 0.724.
The value for C11U C34A C61U was no more than 0.5.
In the case of C11U U13A C62U it was 0.721; in that of C11U C27U G52C C55G, no more than 0.5; in that of C11U U19A G41A A65U, no more than 0.5.
In the case of C11U U16C U19A C29U, the yeast fitness was no more than 0.5.
The value for C11U G39C G41A was no more than 0.5; that for C11U U16C C27U C31A U35C C55G C66U was no more than 0.5; that for C11U C55G G67A was no more than 0.5.
Turning to C11U U26G, the yeast fitness stood at 0.856.
Regarding C11U U26C, the yeast fitness was 0.948.
For the variant C11U U26A, the yeast fitness was determined as 0.999.
Consider C11U U26C U47A U64A, for which the yeast fitness is no more than 0.5.
On to C11U G38A C60G, for which the yeast fitness is no more than 0.5.
The value for C11U C33U G68C was 0.527.
The value for C11U C31G C46G C66U was 0.564; that for C11U C29A A57U C62U A70U was no more than 0.5.
The value for C11U C62G was 0.912; that for C11U C62U was 0.943; that for C11U C62A was 0.743.
C11U C29U C60G A70G: the yeast fitness is no more than 0.5.
In the case of C11U C30U C55G it was 0.541; in that of C11U U16C C27G C34G G67A, no more than 0.5.
In the case of C11U G44C C61U it was 0.528.
In the case of C11U G44A A65C, the yeast fitness was 0.704.
In the case of C11U G25C, the yeast fitness came out at 0.982.
In the case of C11U G25C C55U it was no more than 0.5; in that of C11U U16G, 0.823; in that of C11U U16C, 1.02.
In the case of C11U G44A C55G it was 0.572; in that of C11U G41C C60G, 0.647.
Take C11U U19A C60G G68A: the yeast fitness was no more than 0.5.
With C11U U16C C31U U54C, the yeast fitness is no more than 0.5.
The value for C11U U13C A42U G63A was no more than 0.5.
As to C11U G18A G23C C34U, the yeast fitness is no more than 0.5.
Take C11U G25A A43G G51C C55G: the yeast fitness was 0.695.
In the case of C11U U16A U47C it was 0.838.
Regarding C11U U16A C24G A42C, the yeast fitness is no more than 0.5.
The value for C11U G51A U59A was no more than 0.5; that for C11U C55A G56C G67C was no more than 0.5.
The value for C11U C27G C29G C49U G63C was no more than 0.5.
For C11U C31U G41U C49U, the yeast fitness was found to be 0.522.
In the case of C11U G52C C61G it was no more than 0.5; in that of C11U C30A A65C, 0.685; in that of C11U U26G A43C U53C C66U A70C, 0.504.
Turning to C11U C61U, the yeast fitness amounted to 0.827.
In the case of C11U G48A G51C G68U it was 0.59.
The value for C11U C55U G68C was 0.537; that for C11U G52C C66U was no more than 0.5.
Turning to C11U G48C A65G, the yeast fitness amounted to 0.714.
C11U G18A C31U A40U U47G: the yeast fitness is no more than 0.5.
The value for C11U U16C G58C was 0.653; that for C11U C31U A42C G44A A45U was no more than 0.5.
For C11U C34U G38A G44C C66U, the yeast fitness was no more than 0.5.
Turning to C11U G41C A42G, the yeast fitness was 0.547.
In the case of C11U G39C C55A it was no more than 0.5.
In the case of C11U G39C C55G it was no more than 0.5.
The value for C11U C27A G48A U53A C61U was no more than 0.5; that for C11U C60G G67A was 0.549.
In the case of C11U C24U U53A C66U, the yeast fitness is no more than 0.5.
The value for C11U C46U A70G was 0.786; that for C11U G50C was 0.759; that for C11U C34A C46U was no more than 0.5.
The value for C11U G12A C24U U47C was no more than 0.5; that for C11U G17A C34U C55G was no more than 0.5; that for C11U C34G U47G was no more than 0.5.
The value for C11U C31U G58C was 0.643; that for C11U C46U G67C was 0.608; that for C11U U13A G25A was 0.716.
As to C11U C29G A36U C66A, the yeast fitness is no more than 0.5.
The value for C11U G23C G58A was 0.669; that for C11U C34G G38C C61U was no more than 0.5.
As to C11U G52A A69C, the yeast fitness turned out to be 0.865.
The value for C11U C27U C31U A36C G44C A45G G56C A70U was no more than 0.5.
The value for C11U C55G was 0.594; that for C11U U19A A37C A40C was 0.501; that for C11U U19A A21C A42G was 0.568.
The value for C11U U19G G51C C61G was no more than 0.5; that for C11U G12C C46A was no more than 0.5.
With C11U C31G C49G C62U G67C, the yeast fitness was no more than 0.5.
In the case of C11U U16A G67A it was 0.551.
The value for C11U G18A A43U was 0.533; that for C11U C27G A42C G68A was no more than 0.5; that for C11U C62U A70C was 0.698.
In the case of C11U G17C A21C C24A G41A C46G C61A it was no more than 0.5; in that of C11U G17C A45G, 0.586; in that of C11U U19A A42G, 0.56.
On to C11U C31G A57U, for which the yeast fitness is 0.533.
The value for C11U G25A U59G was 0.538.
For the variant C11U C24U C34G, the yeast fitness was no more than 0.5.
The value for C11U G38A A43C A65C was no more than 0.5; that for C11U G52C G67C was no more than 0.5; that for C11U C30U C34G was 0.576.
With C11U C27G G48C C49G, the yeast fitness was no more than 0.5.
In the case of C11U U13A C30A C33A A57U it was no more than 0.5; in that of C11U C24U G44C C49A, no more than 0.5.
Regarding C11U C62G A69U, the yeast fitness is 0.578.
In the case of C11U C31U C60A it was no more than 0.5; in that of C11U G51A, 0.727.
The value for C11U G38C C62G was 0.542; that for C11U U19A A43U C49U U59A G63A was no more than 0.5; that for C11U C30U G38C A65G was 0.506.
Turning to C11U C34A A36C G67C, the yeast fitness is no more than 0.5.
The value for C11U U16A A36G A43G C62A was no more than 0.5.
In the case of C11U C60A it was 0.631; in that of C11U G12C A21U U32A, 0.694.
In the case of C11U G52C A69G it was no more than 0.5; in that of C11U C55G A69C, 0.509; in that of C11U C29U G48A, 0.621.
With C11U C62G C66A, the yeast fitness is no more than 0.5.
The value for C11U G18C was 0.728.
C11U G48A A65U: the yeast fitness was determined as 0.792.
The value for C11U G48A A65C was 0.663.
In the case of C11U C34A A70G it was 0.581.
The value for C11U C62U A69C was 0.842; that for C11U C27A G50A A69U was no more than 0.5; that for C11U U16C C31U A69G was no more than 0.5.
For C11U C61G A65C, the yeast fitness came out at 0.609.
In the case of C11U U13G A20U U53G it was no more than 0.5; in that of C11U U26A A43U C60A A65G, 0.531.
Regarding C11U C27G C55U C66A, the yeast fitness was no more than 0.5.
In the case of C11U C29U U47C G67A A70U it was no more than 0.5; in that of C11U G18C G39C, no more than 0.5.
For C11U C30G G58A, the yeast fitness was no more than 0.5.
The value for C11U U13A A20C C22G was no more than 0.5; that for C11U C30G A40G G50C G51C was no more than 0.5.
The value for C11U C34U G48A G67U was no more than 0.5.
With C11U G39C G58A A70U, the yeast fitness was no more than 0.5.
In the case of C11U C29G A37C A42U A57G C61U G67A it was no more than 0.5.
The value for C11U C30A U47A was 0.57; that for C11U C24U C49A C62A was no more than 0.5.
On to C11U G41C, for which the yeast fitness came out at 0.852.
In the case of C11U G25A A57U, the yeast fitness is no more than 0.5.
The value for C11U U13C A69C was 0.737; that for C11U G18A G23A A36U G48C was no more than 0.5; that for C11U G25A A43G was 0.592.
For C11U U19G C27U G48A C61G, the yeast fitness is no more than 0.5.
The value for C11U G12A A15C C31A G51A C66U was 0.594; that for C11U G17A A57G was no more than 0.5.
The value for C11U C34G A45C G51A A65U was no more than 0.5; that for C11U C30G A40U U54A was no more than 0.5.
